From ChEMBL document CHEMBL1150422, “Diarylmethyloxime and hydrazone derivatives with 5-indolyl moieties as potent inhibitors of tubulin polymerization” (Bioorg Med Chem, 2008)

Legend:
HeLa = experiment: Cytotoxicity against human HeLa cells after 72 hrs by XTT method; type: functional, cell-based
[1] = Inhibition of calf brain tubulin polymerization after 20 mins; set-up: species or system Bos taurus
Outline: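 Turbidity at 450 nm was followed using 1.0 mg/mL microtubule protein in 0.1 M MES, 1 mM EGTA, 1 mM MgCl₂, 1 mM β-ME, 1.5 mM GTP, pH 6.7, with a ligand-free control. Samples were preincubated for 30 min at 20 °C, iced for 10 min, and assembly was started by shifting from 4 °C to 37 °C. IC50 was read graphically at 20 min. At least two independent experiments used different protein preparations.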

HT-29 = experiment: Cytotoxicity against human HT29 cells after 72 hrs by XTT method; type: functional, cell-based; conditions: HT-29, 72 h
Outline: (§1)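 Cells were seeded in exponential growth per well: HeLa 1.5 × 10³, HT-29 3 × 10³, A-549 5 × 10³, HL-60 3 × 10³. Adherent lines were left to attach for 24 h at 37 °C in 5% CO₂. Cells were exposed to a range of compound concentrations for 72 h. XTT/PMS reagent was then added for 4 h, and absorbance was read at 490 nm against a 655 nm reference. IC50 is the concentration giving 50% inhibition of proliferation.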

Bos taurus [2] = organism: Bos taurus; experiment: Inhibition of calf brain tubulin polymerization at 20 uM after 20 mins
Outline: (§2)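 Microtubule protein (1.0 mg/mL) in 0.1 M MES, 1 mM EGTA, 1 mM MgCl₂, 1 mM β-ME, 1.5 mM GTP, pH 6.7 was preincubated with ligand for 30 min at 20 °C, then cooled on ice for 10 min. Assembly was triggered by moving from 4 °C to 37 °C. Inhibition was measured turbidimetrically at 450 nm after 20 min against a no-ligand control.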

HL-60 = experiment: Cytotoxicity against human HL60 cells after 72 hrs by XTT method; type: functional, cell-based; conditions: HL-60, 72 h; outline: as §1
A549 = experiment: Cytotoxicity against human A549 cells after 72 hrs by XTT method; type: functional, cell-based; conditions: A549, 72 h
Bos taurus [3] = organism: Bos taurus; experiment: Inhibition of calf brain tubulin polymerization at 40 uM after 20 mins; outline: as §2
Bos taurus [4] = organism: Bos taurus; experiment: Inhibition of calf brain tubulin polymerization at 30 uM after 20 mins; outline: as §2

SMILES | IC50 (HeLa) [nM] | IC50 [1] [nM] | IC50 (HT-29) [nM] | inhibition (Bos taurus [2]) [%] | IC50 (HL-60) [nM] | IC50 (A549) [nM] | inhibition (Bos taurus [3]) [%] | inhibition (Bos taurus [4]) [%]
COc1ccc(C(=O)c2cc(OC)c(OC)c(OC)c2)cc1O [PHENSTATIN] | 30 | 2500 | 30 | 97 | 1800 | 300 | – | –
CCn1ccc2cc(C(OC(C)=O)c3cc(OC)c(OC)c(OC)c3)ccc21 (stereo unspecified) | > 1000 | – | > 1000 | 0 | > 10000 | > 10000 | – | –
CCn1ccc2cc(/C(=N\OC(C)=O)c3cc(OC)c(OC)c(OC)c3)ccc21 | > 1000 | – | > 1000 | 26 | > 1000 | > 10000 | – | –
CCn1ccc2cc(/C(=N\O)c3cc(OC)c(OC)c(OC)c3)ccc21 | > 1000 | 5900 | > 1000 | 87 | > 1000 | > 10000 | – | –
COc1ccc(/C=C\c2cc(OC)c(OC)c(OC)c2)cc1O [COMBRETASTATIN A4] | – | 3000 | 2 | – | – | – | – | –
CCn1ccc2cc(C(=O)c3cc(OC)c(OC)c(OC)c3)ccc21 | 16 | 5700 | – | 95 | 34 | 140 | – | –
COc1cc(C(OC(C)=O)c2ccc3c(ccn3C)c2)cc(OC)c1OC (stereo unspecified) | 6.4 | – | 260 | 41 | 240 | > 10000 | – | –
COc1cc(/C(=N\OC(=O)OC(C)(C)C)c2ccc3c(ccn3C)c2)cc(OC)c1OC | > 1000 | – | > 1000 | 17 | > 1000 | > 1000 | – | –
CCn1ccc2cc(/C(=N/OC(C)=O)c3cc(OC)c(OC)c(OC)c3)ccc21 | > 10000 | – | > 10000 | 54 | > 1000 | > 10000 | – | –
COc1cc(/C(=N/OC(C)=O)c2ccc3c(ccn3C)c2)cc(OC)c1OC | – | – | – | 38 | > 10000 | – | – | –
COc1cc(C(O)c2ccc3c(ccn3C)c2)cc(OC)c1OC (stereo unspecified) | > 1000 | 18000 | > 1000 | 86 | > 10000 | > 10000 | – | –
COc1cc(/C(=N/OC(=O)OC(C)(C)C)c2ccc3c(ccn3C)c2)cc(OC)c1OC | > 1000 | – | > 1000 | 10 | > 1000 | > 10000 | – | –
COc1cc(C(=O)c2ccc3c(ccn3C)c2)cc(OC)c1OC | 34 | 7900 | – | – | – | 120 | 98 | –
COc1cc(/C(=N/N)c2ccc3c(ccn3C)c2)cc(OC)c1OC | – | – | – | – | > 10000 | – | – | 35
CCn1ccc2cc(C(O)c3cc(OC)c(OC)c(OC)c3)ccc21 (stereo unspecified) | > 1000 | – | > 1000 | 42 | > 10000 | > 10000 | – | –
COc1cc(/C(=N\OC(C)=O)c2ccc3c(ccn3C)c2)cc(OC)c1OC | – | – | – | 41 | > 10000 | – | – | –
COc1cc(/C(=N/O)c2ccc3c(ccn3C)c2)cc(OC)c1OC | 360 | 1800 | 330 | – | 110 | > 10000 | – | 82
CCn1ccc2cc(/C(=N\N)c3cc(OC)c(OC)c(OC)c3)ccc21 | > 1000 | – | > 1000 | – | > 1000 | > 10000 | – | 7
CN/N=C(/c1cc(OC)c(OC)c(OC)c1)c1ccc2c(ccn2C)c1 | > 1000 | – | > 1000 | 20 | > 1000 | > 1000 | – | –
COc1cc(/C(=N\O)c2ccc3c(ccn3C)c2)cc(OC)c1OC | – | – | – | 23 | – | – | – | –
COc1cc(/C(=N/NC(C)=O)c2ccc3c(ccn3C)c2)cc(OC)c1OC | 2300 | – | – | – | > 1000 | > 10000 | – | 14
